The source of these data is ChEMBL document CHEMBL1649543 (Antimicrob Agents Chemother, 2009).

Calls of active or inactive are those of the source. The rule behind the calls is not given here.

The term IC50 denotes the concentration needed to halve the response being measured. Broadly, the Km is the concentration of substrate that gives half-maximal velocity.

Data set [1] addresses T1, Multidrug resistance protein CDR1 (Candida albicans, UniProt P43071). The data set can be described thus: Inhibition of GFP-tagged Candida albicans CDR1 expressed in Saccharomyces cerevisiae assessed as inhibition of R6G efflux. The method, boiled down:
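S. cerevisiae AD-CDR1 cells were grown 5 h, then de-energized 45 min in 5 mM deoxyglucose/5 mM dinitrophenol in glucose-free PBS. Compound (10–100 μM) was added 5 min before 10 μM R6G, and cells were loaded 40 min at 30°C. After washing, efflux was started with 2% glucose. Supernatant A527 was read at 40 min, with glucose-free controls. Means of three independent experiments.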

Data set [2] deals with Saccharomyces cerevisiae. Put plainly: Toxicity against CDR1-expressing Saccharomyces cerevisiae AD after 48 hrs by MTT assay.
Data set [3] deals with Saccharomyces cerevisiae. The data set can be described thus: Toxicity against CDR2-expressing Saccharomyces cerevisiae AD after 48 hrs by MTT assay.
Data set [4] has as its system Candida albicans. Put plainly: Effect on CDR1 expression in Candida albicans at 100 uM by Western blot analysis. It counts as functional, organism-based. Background: A western blot detects proteins with antibodies after separation by electrophoresis.
For data set [5], the system named is Saccharomyces cerevisiae. Put plainly: Toxicity against Candida albicans MDR1-expressing Saccharomyces cerevisiae AD1-8u after 48 hrs by MTT assay. For orientation: Tetrazolium dyes change colour on reduction, which living cells bring about.
The test system of data set [6] is Saccharomyces cerevisiae. The data set can be described thus: Toxicity against PDR5-expressing Saccharomyces cerevisiae AD after 48 hrs by MTT assay.
For data set [7], the target named is T1, Multidrug resistance protein CDR1. Put plainly: Displacement of [125I]IAAP from GFP-tagged Candida albicans CDR1 expressed in Saccharomyces cerevisiae. In short, it runs like this: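 Crude membranes (50 μg) from S. cerevisiae AD-CDR1 cells were preincubated with compound for 10 min at 37°C in 50 mM Tris-HCl pH 7.5. They were then given 3–6 nM [125I]IAAP for 5 min under subdued light and UV-crosslinked at 365 nm for 10 min at room temperature. Cdr1p was immunoprecipitated with anti-GFP, run on 7% Tris-acetate gel, and the band quantified by phosphorimager.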
Background: In a radioligand displacement assay an active substance lowers the binding of a labelled ligand.

The target in data set [8] is Multidrug resistance protein CDR1 (Candida albicans) (UniProt P43071). As to conditions: 100 uM.
Data set [9] shares this target. As to conditions: 100 uM. The source holds these as a separate data set.
Data set [10] deals with Saccharomyces cerevisiae. Put plainly: Toxicity against Saccharomyces cerevisiae AD1-8u after 48 hrs by MTT assay.
For data set [11], the system named is Candida albicans. The data set can be described thus: Antifungal activity against Candida albicans by checkerboard method in presence of itraconazole. It counts as functional. In short, it runs like this:
(§1)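 Checkerboard (CLSI method) on S. cerevisiae AD1-8u cells overexpressing GFP-tagged C. albicans Cdr1p (AD-CDR1). […] FIC = MIC in combination/MIC alone.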

In data set [12] the test system is Candida albicans. The data set can be described thus: Antifungal activity against Candida albicans by checkerboard method in presence of miconazole. The class given is functional. In short, it runs like this: as §1
The subject of data set [13] is Candida albicans. The data set can be described thus: Antifungal activity against Candida albicans by checkerboard method in presence of ketoconazole. It counts as functional. The method, boiled down:
as §1

Data set [14] concerns Candida albicans. The data set can be described thus: Antifungal activity against Candida albicans by checkerboard method in presence of R6G. It counts as functional. The method, boiled down:
as §1

Data set [15] relates to COc1cc(/C=C/C(=O)CC(=O)/C=C/c2ccc(O)c(OC)c2)ccc1O. As to conditions: Candida albicans.

Consider `O=C(/C=C/c1ccc(O)cc1)CC(=O)/C=C/c1ccc(O)cc1` [BISDEMETHOXYCURCUMIN], for which the IC50 in data set [1] was determined as 40 µM.

For the molecule `COc1cc(/C=C/C(=O)CC(=O)/C=C/c2ccc(O)c(OC)c2)ccc1O` [CURCUMIN], the IC50 was determined as 493 µM in the data set with Saccharomyces cerevisiae [2]; 411 µM with Saccharomyces cerevisiae [3]; 40 µM in data set [1]; 455 µM in the data set on Saccharomyces cerevisiae [5]; 498 µM in the data set with Saccharomyces cerevisiae [6]; 14.2 µM in data set [7]. In addition, 422 µM corresponded to half-maximal inhibition in the data set on Saccharomyces cerevisiae [10] (IC50). Also, in the data set with Candida albicans [4], the result was inactive. Moreover, in [8], the inhibition result was “inactive”. Further, the inhibition entry in [9] was “Active”.

With `COc1cc(/C=C/C(O)=C/C(=O)/C=C/c2ccc(O)cc2)ccc1O` [DEMETHOXYCURCUMIN], the IC50 in [1] was found to be 45 µM.

For the molecule `CCC(C)n1ncn(-c2ccc(N3CCN(c4ccc(OCC5COC(Cn6cncn6)(c6ccc(Cl)cc6Cl)O5)cc4)CC3)cc2)c1=O` (configuration not stated) [ITRACONAZOLE], in the data set on Candida albicans [11], the FIC worked out at 0.005.

`CC(=O)N1CCN(c2ccc(OCC3COC(Cn4ccnc4)(c4ccc(Cl)cc4Cl)O3)cc2)CC1` (configuration not stated) [KETOCONAZOLE]: the FIC in the data set with Candida albicans [12] worked out at 0.005; in the data set on Candida albicans [13] it was 0.0054.

Regarding `CC/N=c1\cc2oc3cc(NCC)c(C)cc3c(-c3ccccc3C(=O)OCC)c-2cc1C.Cl` [RHODAMINE 6G HYDROCHLORIDE], the FIC in the data set with Candida albicans [14] stood at 0.0013.

With “Multidrug resistance protein CDR1 (Candida albicans) (from UniProt P43071)”, the Km in data set [15] is 5.87 µM.
